Series [1] addresses Sodium channel protein type 5 subunit alpha (Homo sapiens, UniProt Q14524). As to the kind of experiment: Inhibition of […] channel Nav1.5 (unknown origin). Put shortly: (§1)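 Automated IonWorks patch clamp was run on CHO or HEK cells expressing each channel. A channel-specific voltage pulse was applied before compound and again about 3 min after addition.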
The nature of series [2]: Clearance in beagle dog at 10 mg/kg, iv. Format: ADME, organism-based, Canis lupus familiaris. Details: dose 10 mg/kg, route intravenous. Particulars: in vivo. Put shortly: (§2)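 Male rats (Wistar Han) and Beagle dogs received 10 mg/kg as a 15 min iv infusion. Serial 200 µL whole-blood samples were taken from 0 to 24 h. Plasma levels were measured by LC–MS/MS against a standard curve after methanol protein precipitation. Parameters were estimated non-compartmentally.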

For the next series, the system named is Escherichia coli. As to the kind of experiment: Antimicrobial activity against Escherichia coli W3110 after 18 to 20 hrs by broth microdilution. Particulars: K-12 substr. W3110. Format: functional. Put shortly: (§3)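 Broth microdilution followed CLSI guidelines in Mueller Hinton broth. Inocula were grown 18–20 h at 35 °C on blood agar. Compound in DMSO was tested in doubling dilutions from 64 to 0.06 µg/mL, at 2% DMSO final. Plates were incubated 18–20 h and read at OD 620 nm. MIC was taken as the concentration giving >90% growth inhibition.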
For orientation: Broth dilution looks for growth in wells or tubes with falling amounts of substance.

Series [3] concerns the target Sodium-dependent serotonin transporter (Homo sapiens) (UniProt P31645). In words: Inhibition of SERT (unknown origin) at 30 uM.
Series [4] in a line: Half life in beagle dog at 10 mg/kg, iv. Format: ADME, organism-based, Canis lupus familiaris. Details: dose 10 mg/kg, route intravenous. Particulars: in vivo. Put shortly:
as §2

Series [5] is described as follows: AUC in rat at 10 mg/kg, iv. The class given is ADME, organism-based. Details: dose 10 mg/kg, route intravenous. Particulars: plasma. Put shortly:
as §2

The target of series [6] is Potassium voltage-gated channel subfamily A member 5 (Homo sapiens, UniProt P22460). In words: Inhibition of potassium channel Kv1.5 (unknown origin). Put shortly: as §1
Series [7] in a line: Bioavailability in rat at 10 mg/kg, […]. The class given is ADME, organism-based. Particulars: in vivo.
In series [8] the target is T1, Potassium/sodium hyperpolarization-activated cyclic nucleotide-gated channel 4 (Homo sapiens, UniProt Q9Y3Q4).
T1 sequence (Q9Y3Q4 whole entry): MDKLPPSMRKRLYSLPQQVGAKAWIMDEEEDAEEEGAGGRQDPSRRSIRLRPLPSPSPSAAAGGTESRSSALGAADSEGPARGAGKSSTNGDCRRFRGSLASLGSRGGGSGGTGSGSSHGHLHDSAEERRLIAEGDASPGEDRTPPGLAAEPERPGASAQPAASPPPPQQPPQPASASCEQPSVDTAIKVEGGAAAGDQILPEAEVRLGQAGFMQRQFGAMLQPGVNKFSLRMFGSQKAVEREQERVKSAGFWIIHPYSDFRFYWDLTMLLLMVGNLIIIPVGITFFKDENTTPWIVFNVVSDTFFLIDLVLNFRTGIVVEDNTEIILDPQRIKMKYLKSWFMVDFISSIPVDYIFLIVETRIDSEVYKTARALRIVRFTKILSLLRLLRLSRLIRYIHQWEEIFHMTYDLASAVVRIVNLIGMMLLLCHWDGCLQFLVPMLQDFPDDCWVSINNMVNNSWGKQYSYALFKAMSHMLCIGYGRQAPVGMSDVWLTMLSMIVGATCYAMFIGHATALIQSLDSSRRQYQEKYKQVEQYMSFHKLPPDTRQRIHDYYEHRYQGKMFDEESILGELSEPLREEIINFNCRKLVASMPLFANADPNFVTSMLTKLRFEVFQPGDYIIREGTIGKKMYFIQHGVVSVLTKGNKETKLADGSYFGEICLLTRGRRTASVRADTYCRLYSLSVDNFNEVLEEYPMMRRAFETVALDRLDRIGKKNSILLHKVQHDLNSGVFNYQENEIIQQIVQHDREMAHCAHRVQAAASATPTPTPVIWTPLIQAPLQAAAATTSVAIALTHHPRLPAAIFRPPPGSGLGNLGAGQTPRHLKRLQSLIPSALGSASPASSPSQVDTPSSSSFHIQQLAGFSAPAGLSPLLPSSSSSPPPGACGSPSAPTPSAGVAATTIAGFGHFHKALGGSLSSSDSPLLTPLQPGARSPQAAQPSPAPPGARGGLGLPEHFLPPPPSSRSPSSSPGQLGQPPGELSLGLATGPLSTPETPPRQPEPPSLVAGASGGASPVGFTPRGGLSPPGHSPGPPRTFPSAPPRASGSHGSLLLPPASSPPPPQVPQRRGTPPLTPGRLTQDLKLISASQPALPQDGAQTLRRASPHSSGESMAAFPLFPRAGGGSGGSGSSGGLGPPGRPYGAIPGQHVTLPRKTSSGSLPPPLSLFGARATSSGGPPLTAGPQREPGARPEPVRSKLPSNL
In words: Inhibition of potassium channel HCN4 (unknown origin). Put shortly: as §1

Series [9] is described as follows: Half life in rat at 10 mg/kg, iv. The class given is ADME, organism-based. More on the design: dose 10 mg/kg, route intravenous. Particulars: in vivo. Put shortly:
as §2

The test system of the next series is Pseudomonas aeruginosa. As to the kind of experiment: Antimicrobial activity against Pseudomonas aeruginosa PAO1 after 18 to 20 hrs by broth microdilution. The class given is functional. Put shortly: as §3
The target of series [10] is T2, A-type voltage-gated potassium channel KCND3 (Homo sapiens, UniProt Q9UK17).
T2 sequence (Q9UK17 whole entry): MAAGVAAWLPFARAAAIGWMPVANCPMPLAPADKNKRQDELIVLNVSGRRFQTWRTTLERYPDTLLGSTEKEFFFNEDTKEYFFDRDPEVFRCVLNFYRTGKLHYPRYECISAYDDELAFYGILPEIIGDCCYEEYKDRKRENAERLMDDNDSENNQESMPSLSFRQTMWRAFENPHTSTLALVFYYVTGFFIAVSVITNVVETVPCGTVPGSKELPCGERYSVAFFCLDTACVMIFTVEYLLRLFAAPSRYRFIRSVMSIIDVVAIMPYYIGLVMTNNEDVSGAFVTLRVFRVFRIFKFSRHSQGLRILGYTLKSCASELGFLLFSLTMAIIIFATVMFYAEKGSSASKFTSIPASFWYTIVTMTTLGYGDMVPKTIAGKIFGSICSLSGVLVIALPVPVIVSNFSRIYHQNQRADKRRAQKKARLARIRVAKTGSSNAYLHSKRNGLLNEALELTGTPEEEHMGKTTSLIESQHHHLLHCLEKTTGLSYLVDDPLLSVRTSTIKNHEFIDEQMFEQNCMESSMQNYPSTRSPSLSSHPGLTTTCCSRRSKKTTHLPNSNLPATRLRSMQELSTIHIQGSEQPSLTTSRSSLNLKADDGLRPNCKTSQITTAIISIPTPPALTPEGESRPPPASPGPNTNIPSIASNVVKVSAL
In words: Inhibition of potassium channel Kv4.3 (unknown origin). Put shortly: as §1

Series [11] has as its target Sodium-dependent noradrenaline transporter (Homo sapiens) (UniProt P23975). In words: Inhibition of NET (unknown origin) at 30 uM.
The target of series [12] is Voltage-dependent L-type calcium channel subunit alpha-1C (Homo sapiens, UniProt Q13936). In words: Inhibition of […] channel Cav1.2 (unknown origin). The method in brief: as §1
Series [13] in a line: AUC in beagle dog at 10 mg/kg, iv. Format: ADME, organism-based, Canis lupus familiaris. More on the design: dose 10 mg/kg, route intravenous. Particulars: plasma. The method in brief:
as §2

Series [14] can be described thus: Aqueous solubility of the compound. Particulars: buffer. The class given is physicochemical.
A further series concerns Klebsiella pneumoniae. In words: Antimicrobial activity against Klebsiella pneumoniae after 18 to 20 hrs by broth microdilution. The class given is functional. The method in brief:
as §3

Series [15] can be described thus: Clearance in rat at 10 mg/kg, iv. Format: ADME, organism-based. More on the design: dose 10 mg/kg, route intravenous. Particulars: in vivo. Put shortly:
as §2

Series [16] has as its target Voltage-dependent T-type calcium channel subunit alpha-1H (Homo sapiens, UniProt O95180). As to the kind of experiment: Inhibition of […] channel Cav3.2 (unknown origin). Put shortly:
as §1

Experimental findings from ChEMBL document CHEMBL3352316, “Optimization of physicochemical properties and safety profile of novel bacterial topoisomerase type II inhibitors (NBTIs) with activity against Pseudomonas aeruginosa” (Bioorg Med Chem, 2014) are described below.

Converted amounts (≈) assume the structure as drawn.

Chain of Voltage-dependent T-type calcium channel subunit alpha-1H (O95180 whole entry): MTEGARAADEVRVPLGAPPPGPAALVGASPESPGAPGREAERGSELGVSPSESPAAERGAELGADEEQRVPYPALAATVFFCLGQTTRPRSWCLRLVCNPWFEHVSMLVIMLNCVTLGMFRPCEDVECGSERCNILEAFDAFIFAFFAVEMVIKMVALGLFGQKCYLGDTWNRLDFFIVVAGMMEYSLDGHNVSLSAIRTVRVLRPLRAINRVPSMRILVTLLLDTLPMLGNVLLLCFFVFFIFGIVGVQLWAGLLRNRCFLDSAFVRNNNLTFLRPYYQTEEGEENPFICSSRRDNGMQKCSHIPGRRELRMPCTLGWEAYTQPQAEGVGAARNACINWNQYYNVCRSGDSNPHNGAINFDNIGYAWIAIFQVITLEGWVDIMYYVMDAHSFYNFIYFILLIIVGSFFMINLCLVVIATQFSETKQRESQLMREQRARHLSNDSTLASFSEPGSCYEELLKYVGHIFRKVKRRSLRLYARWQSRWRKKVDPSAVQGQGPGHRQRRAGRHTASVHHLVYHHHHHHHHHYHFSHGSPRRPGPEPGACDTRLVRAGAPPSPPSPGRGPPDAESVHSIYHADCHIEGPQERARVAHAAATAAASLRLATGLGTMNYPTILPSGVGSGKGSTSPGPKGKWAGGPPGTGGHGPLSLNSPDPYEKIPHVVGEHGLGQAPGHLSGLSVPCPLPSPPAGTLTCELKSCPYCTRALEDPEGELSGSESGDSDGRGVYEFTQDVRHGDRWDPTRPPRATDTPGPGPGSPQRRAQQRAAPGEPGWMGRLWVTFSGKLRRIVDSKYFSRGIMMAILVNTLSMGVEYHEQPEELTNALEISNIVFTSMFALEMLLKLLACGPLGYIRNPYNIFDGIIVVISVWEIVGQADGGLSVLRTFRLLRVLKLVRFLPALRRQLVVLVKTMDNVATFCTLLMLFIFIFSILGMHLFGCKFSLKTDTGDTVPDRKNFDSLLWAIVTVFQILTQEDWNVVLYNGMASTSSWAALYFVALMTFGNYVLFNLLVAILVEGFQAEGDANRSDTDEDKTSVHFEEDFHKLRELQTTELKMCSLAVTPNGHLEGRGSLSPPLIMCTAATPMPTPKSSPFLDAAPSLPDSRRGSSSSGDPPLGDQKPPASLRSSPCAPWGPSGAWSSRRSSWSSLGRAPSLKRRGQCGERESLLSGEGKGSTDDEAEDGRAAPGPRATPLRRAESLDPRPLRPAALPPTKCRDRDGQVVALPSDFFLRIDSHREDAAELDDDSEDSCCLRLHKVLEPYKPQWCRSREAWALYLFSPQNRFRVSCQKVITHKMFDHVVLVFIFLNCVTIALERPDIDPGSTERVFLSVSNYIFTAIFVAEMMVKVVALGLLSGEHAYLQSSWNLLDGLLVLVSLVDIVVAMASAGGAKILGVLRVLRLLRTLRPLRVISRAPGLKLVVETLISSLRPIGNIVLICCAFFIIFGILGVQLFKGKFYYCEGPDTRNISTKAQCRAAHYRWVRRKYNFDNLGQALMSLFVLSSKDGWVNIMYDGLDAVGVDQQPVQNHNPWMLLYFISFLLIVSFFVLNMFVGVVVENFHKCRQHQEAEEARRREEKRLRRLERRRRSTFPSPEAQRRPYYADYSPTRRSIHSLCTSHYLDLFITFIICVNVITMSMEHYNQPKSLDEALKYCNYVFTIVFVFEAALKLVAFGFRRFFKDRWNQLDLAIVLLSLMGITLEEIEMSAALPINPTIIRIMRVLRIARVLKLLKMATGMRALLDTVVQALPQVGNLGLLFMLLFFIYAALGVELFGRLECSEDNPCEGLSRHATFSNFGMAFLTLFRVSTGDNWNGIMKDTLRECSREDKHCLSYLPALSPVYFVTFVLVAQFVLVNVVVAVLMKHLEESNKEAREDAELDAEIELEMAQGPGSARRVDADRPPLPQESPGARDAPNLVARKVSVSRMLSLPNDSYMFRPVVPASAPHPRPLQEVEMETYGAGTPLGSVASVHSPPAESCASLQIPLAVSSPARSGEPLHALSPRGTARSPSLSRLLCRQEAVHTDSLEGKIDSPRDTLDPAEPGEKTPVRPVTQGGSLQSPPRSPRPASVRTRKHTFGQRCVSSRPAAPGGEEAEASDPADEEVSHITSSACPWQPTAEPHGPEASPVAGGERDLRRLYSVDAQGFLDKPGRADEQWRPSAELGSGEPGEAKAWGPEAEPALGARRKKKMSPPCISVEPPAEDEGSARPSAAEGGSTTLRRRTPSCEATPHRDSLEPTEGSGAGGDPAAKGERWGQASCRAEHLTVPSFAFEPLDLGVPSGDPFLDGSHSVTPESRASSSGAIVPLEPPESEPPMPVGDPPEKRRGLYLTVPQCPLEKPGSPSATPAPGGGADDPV
Chain of Sodium-dependent serotonin transporter (Homo sapiens) (P31645 whole entry, looked up): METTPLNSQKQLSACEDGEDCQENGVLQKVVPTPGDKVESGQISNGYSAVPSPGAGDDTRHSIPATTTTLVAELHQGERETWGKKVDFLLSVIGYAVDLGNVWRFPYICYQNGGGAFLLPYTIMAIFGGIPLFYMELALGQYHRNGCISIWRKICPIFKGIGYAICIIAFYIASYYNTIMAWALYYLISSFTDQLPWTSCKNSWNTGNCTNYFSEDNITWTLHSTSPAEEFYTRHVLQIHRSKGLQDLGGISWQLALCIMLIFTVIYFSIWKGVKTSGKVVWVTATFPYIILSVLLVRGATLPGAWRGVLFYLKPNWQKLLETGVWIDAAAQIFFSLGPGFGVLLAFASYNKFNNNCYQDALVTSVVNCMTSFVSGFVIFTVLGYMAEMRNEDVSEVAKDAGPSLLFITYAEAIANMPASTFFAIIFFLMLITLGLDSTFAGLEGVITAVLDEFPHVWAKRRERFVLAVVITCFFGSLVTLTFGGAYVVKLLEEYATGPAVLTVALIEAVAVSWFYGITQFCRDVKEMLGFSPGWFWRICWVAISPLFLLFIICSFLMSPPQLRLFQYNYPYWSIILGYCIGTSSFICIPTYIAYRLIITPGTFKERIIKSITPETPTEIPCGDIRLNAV
Chain of Potassium voltage-gated channel subfamily A member 5 (P22460 whole entry): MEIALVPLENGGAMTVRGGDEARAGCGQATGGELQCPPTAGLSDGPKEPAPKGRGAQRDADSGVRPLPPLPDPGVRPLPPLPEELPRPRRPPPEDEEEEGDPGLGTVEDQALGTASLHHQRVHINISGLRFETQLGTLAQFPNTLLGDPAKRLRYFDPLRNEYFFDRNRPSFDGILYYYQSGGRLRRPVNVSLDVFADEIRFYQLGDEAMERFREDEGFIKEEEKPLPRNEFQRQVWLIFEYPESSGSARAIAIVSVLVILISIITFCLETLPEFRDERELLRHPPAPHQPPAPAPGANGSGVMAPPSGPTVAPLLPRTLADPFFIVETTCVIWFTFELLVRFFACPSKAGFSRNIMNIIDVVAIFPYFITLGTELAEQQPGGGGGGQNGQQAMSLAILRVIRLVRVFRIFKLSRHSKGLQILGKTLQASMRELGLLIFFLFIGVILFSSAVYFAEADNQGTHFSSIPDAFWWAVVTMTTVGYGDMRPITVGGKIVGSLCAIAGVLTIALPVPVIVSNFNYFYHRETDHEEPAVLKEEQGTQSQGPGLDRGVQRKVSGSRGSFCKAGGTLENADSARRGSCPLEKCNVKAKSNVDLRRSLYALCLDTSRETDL
Chain of Sodium-dependent noradrenaline transporter (Homo sapiens) (P23975 whole entry): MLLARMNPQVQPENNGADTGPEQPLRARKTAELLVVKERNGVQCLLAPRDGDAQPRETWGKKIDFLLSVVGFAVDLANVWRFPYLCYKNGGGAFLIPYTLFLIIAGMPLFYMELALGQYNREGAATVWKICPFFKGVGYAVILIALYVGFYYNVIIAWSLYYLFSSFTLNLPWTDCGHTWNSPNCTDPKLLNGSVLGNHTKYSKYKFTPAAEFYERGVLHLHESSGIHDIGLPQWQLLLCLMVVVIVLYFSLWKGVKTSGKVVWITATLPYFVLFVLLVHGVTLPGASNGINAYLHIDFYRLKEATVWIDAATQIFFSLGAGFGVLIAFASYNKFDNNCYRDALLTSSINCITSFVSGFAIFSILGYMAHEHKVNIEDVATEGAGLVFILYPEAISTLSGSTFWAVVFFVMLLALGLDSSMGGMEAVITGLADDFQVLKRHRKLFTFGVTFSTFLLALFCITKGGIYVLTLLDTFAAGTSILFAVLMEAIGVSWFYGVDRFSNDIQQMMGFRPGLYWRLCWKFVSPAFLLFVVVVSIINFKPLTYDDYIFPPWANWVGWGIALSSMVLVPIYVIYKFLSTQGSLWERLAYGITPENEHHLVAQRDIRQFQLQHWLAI

On to `COc1ccc2ncc(=O)n(CCN3CCC(NCc4ccc5c(n4)NC(=O)CO5)CC3)c2c1`, for which the IC50 was 92 µM in series [1]; > 100 µM in [6]; > 100 µM in series [8]; > 100 µM in [10]; > 333 µM in [12]; > 100 µM in [16]. Besides, the clearance came to 8.5 mL/min/kg in [2] and 252 mL/min/kg in series [15]. The figures for the MIC90 against Escherichia coli, in the series on Pseudomonas aeruginosa and in the series with Klebsiella pneumoniae were 0.13 µg/mL (≈ 0.28 µM), 1 µg/mL (≈ 2.15 µM) and 4 µg/mL (≈ 8.61 µM), respectively. In addition, the inhibition came out at 77% in [3] and 61% in series [11]. The half-life in series [4] was 13 h; in series [9] it was 1.9 h. Moreover, the exposure (AUC) in [5] is 190 ng·h/mL; in [13], 6800 ng·h/mL. Further, the bioavailability in series [7] was determined as 18%. The solubility in series [14] was > 333 µM.

For `N[C@@H](Cn1c(=O)cnc2ccc(F)cc21)[C@H]1CC[C@H](NCc2ncc3c(n2)NC(=O)CO3)CC1`, the IC50 in [1] is > 333 µM; in series [6] it was > 100 µM; in [8], > 100 µM; in [10], > 100 µM; in [12] it was > 333 µM; in series [16], > 100 µM. Also, the clearance in [2] stood at 14 mL/min/kg; in [15], 46 mL/min/kg. In addition, the figures for the MIC90 against Escherichia coli, in the series on Pseudomonas aeruginosa and against Klebsiella pneumoniae were < 0.06 µg/mL, 0.5 µg/mL (≈ 1.07 µM) and 16 µg/mL (≈ 34.2 µM), respectively. For the same compound, the inhibition in [3] turned out to be 32%; in series [11] it was 9%. The half-life in series [4] was 9 h; in series [9], 10 h. Besides, the AUC came out at 3300 ng·h/mL in series [5] and 12000 ng·h/mL in [13]. Further, the bioavailability in [7] is 2%. In addition, in series [14], the solubility was > 333 µM.

A word on the IC50: it is the concentration needed to halve the response being measured. Usually clearance stands for a measure of how efficiently the substance is removed, as volume per time. Lower therefore signals inefficient removal. The MIC90 is an inhibitory concentration at the 90% level, which refers to growth in some studies and to a panel of isolates in others. Read a high MIC90 as weaker potency. For orientation: inhibition means the percentage by which the read-out fell short of the control. Higher therefore signals strong suppression. One may read the half-life as how long it takes for the measured level to halve. Higher therefore signals slow loss. In general, AUC refers to the area under the concentration-time curve, a measure of exposure. High values mean high exposure, low ones low exposure. One may read the bioavailability as dose-corrected exposure relative to a reference, in per cent. A higher bioavailability goes with much systemic uptake. For orientation: solubility means the concentration that dissolves in the medium under given conditions. A lower solubility goes with little dissolved substance.
